Results taken from ChEMBL document CHEMBL4145460, “Discovery of novel high potent and cellular active ADC type PTP1B inhibitors with selectivity over TC-PTP via modification interacting with C site” (Eur J Med Chem, 2018).
pIC50: −log10 of the molar value.

Columns and labels:
[1] = target: T1, Tyrosine-protein phosphatase non-receptor type 1 (Homo sapiens, UniProt P18031); experiment: Inhibition of recombinant human PTP1B using pNNP as substrate after 30 mins
T1 sequence (P18031 whole entry): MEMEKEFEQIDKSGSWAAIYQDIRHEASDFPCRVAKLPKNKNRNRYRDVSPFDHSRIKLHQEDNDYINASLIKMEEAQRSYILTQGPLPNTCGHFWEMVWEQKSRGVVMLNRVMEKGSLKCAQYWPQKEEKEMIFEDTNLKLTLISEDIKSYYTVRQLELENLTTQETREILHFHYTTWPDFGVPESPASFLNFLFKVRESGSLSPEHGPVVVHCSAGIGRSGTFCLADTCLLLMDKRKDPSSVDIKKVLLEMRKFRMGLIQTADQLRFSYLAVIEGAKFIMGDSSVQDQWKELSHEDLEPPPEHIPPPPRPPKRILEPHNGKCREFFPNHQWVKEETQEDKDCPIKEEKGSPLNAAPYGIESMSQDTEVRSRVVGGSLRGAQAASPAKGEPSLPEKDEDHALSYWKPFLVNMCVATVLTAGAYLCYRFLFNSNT

[2] = target: T2, Tyrosine-protein phosphatase non-receptor type 1 (Homo sapiens) (UniProt P18031); experiment: Inhibition of recombinant human PTP1B at 25 uM using pNNP as substrate after 30 mins relative to control
T2 sequence (whole entry): T1 sequence (P18031 whole entry)
How it was run: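 Recombinant PTP1B, 30 nM, with 2 mM pNPP, 1 mM dithiothreitol and 1 mM EDTA at pH 6.5. Compounds delivered from DMSO. Incubated 30 min at 37 °C, stopped with 2.5 M NaOH, pNP read at 405 nm.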

[3] = target: T3, Receptor-type tyrosine-protein phosphatase F (Homo sapiens, UniProt P10586); experiment: Inhibition of human GST-tagged LAR D1 (1275 to 1613 residues) expressed in Escherichia coli BL21-CondenPlus (DE3) at 25 uM using pNNP as substrate relative to control
T3 sequence (P10586 whole entry, the tested form may be a part): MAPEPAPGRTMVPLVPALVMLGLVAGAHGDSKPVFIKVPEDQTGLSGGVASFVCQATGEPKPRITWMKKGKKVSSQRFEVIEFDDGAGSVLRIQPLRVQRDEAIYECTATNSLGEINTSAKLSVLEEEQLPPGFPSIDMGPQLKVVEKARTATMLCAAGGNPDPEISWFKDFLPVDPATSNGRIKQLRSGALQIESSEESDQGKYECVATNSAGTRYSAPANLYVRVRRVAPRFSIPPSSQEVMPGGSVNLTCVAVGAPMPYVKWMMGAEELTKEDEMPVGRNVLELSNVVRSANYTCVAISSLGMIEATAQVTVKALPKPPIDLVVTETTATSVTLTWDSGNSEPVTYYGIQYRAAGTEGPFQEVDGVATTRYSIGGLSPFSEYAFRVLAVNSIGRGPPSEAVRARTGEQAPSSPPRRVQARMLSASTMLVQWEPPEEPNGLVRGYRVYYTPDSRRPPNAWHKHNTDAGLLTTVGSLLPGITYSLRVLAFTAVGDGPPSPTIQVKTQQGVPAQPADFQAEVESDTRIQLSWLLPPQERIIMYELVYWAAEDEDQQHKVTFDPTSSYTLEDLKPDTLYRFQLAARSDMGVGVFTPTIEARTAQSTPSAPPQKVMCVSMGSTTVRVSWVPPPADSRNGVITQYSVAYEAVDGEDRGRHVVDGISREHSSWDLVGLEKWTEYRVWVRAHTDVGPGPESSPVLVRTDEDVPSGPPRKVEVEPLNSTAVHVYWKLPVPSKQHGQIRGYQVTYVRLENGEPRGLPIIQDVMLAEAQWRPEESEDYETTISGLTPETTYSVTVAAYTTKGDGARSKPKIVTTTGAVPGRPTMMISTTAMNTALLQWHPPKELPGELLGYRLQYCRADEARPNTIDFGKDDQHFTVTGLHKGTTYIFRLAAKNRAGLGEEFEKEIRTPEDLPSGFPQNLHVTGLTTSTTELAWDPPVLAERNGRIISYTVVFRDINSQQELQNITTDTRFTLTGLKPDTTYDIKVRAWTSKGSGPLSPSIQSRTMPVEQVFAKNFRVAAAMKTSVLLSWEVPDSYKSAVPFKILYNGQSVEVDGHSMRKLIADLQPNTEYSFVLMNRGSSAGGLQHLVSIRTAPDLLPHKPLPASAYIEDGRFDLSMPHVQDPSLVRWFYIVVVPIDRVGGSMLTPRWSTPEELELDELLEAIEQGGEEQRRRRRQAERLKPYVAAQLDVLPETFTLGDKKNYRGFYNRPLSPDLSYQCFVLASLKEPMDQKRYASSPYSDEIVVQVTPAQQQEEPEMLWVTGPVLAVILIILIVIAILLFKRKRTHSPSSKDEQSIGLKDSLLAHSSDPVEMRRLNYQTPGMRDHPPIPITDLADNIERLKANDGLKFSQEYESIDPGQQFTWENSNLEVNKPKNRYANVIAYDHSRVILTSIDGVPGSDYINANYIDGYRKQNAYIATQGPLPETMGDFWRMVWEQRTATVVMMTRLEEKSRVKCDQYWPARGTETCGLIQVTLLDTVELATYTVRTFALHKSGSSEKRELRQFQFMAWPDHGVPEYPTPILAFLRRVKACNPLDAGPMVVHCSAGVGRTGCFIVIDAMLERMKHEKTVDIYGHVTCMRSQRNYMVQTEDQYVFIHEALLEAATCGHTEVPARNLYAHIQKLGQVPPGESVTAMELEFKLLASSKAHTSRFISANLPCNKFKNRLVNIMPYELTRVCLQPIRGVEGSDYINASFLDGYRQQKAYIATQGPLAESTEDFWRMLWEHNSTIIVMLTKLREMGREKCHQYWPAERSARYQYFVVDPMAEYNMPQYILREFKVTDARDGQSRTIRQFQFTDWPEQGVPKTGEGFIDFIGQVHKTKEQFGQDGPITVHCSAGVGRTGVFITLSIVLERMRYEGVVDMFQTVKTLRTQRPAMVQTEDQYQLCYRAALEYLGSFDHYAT

[4] = target: T4, Tyrosine-protein phosphatase non-receptor type 2 (Homo sapiens, UniProt P17706); experiment: Inhibition of human TCPTP using pNNP as substrate after 30 mins
T4 sequence (P17706 whole entry): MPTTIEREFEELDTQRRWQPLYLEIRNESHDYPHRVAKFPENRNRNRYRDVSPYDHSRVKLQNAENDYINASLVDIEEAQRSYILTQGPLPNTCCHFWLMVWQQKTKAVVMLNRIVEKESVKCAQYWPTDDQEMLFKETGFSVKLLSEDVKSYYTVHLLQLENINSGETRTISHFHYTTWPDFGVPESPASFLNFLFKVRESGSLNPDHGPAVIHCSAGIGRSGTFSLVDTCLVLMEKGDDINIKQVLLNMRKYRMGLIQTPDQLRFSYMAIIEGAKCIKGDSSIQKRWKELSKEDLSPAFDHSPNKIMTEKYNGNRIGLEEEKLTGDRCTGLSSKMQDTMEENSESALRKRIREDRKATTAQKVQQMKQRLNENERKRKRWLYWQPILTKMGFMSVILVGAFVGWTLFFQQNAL

[5] = target: T5, Tyrosine-protein phosphatase non-receptor type 11 (Homo sapiens, UniProt Q06124); experiment: Inhibition of human GST-tagged SHP2 ([…] residues) expressed in Escherichia coli BL21-CondenPlus (DE3) using pNNP as substrate
T5 sequence (Q06124 whole entry): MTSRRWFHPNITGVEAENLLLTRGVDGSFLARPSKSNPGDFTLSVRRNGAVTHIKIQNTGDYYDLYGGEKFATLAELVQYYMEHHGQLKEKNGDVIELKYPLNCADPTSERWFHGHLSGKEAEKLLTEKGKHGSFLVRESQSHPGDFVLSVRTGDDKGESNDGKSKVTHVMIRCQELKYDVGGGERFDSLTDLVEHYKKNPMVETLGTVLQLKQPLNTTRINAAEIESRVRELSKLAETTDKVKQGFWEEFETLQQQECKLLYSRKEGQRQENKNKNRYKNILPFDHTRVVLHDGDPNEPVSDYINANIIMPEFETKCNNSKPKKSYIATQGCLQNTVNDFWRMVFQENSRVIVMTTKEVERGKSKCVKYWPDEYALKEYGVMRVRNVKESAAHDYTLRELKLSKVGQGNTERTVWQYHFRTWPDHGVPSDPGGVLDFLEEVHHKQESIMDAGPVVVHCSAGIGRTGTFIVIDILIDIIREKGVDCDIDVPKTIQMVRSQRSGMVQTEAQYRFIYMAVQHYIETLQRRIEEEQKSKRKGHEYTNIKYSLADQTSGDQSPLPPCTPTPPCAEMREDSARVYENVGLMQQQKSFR

[6] = target: T6, Tyrosine-protein phosphatase non-receptor type 6 (Homo sapiens, UniProt P29350); experiment: Inhibition of human GST-tagged SHP1 (244 to 570 residues) expressed in Escherichia coli BL21-CondenPlus (DE3) using pNNP as substrate
T6 sequence (P29350 whole entry, the tested form may be a part): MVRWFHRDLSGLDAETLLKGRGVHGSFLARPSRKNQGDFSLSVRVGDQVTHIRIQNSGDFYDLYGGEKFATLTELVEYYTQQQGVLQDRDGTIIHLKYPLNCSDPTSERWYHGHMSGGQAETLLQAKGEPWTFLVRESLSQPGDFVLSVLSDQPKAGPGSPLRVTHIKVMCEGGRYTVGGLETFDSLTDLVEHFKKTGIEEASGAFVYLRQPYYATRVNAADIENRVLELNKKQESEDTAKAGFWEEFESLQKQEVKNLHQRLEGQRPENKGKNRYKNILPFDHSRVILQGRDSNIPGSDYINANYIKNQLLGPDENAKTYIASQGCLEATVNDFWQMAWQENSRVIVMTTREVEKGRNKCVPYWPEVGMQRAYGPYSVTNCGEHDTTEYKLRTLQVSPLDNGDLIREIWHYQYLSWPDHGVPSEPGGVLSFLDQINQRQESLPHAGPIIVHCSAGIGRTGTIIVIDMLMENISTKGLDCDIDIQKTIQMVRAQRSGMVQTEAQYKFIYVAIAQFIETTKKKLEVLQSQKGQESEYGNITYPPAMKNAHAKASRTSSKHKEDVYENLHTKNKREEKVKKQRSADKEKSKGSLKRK

Homo sapiens = organism: Homo sapiens; experiment: Selective ratio of IC50 for human TCPTP to IC50 for recombinant human PTP1B
How it was run: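 Ratio of TCPTP IC50 to PTP1B IC50. Both measured with the same pNPP assay: 2 mM pNPP, pH 6.5 with DTT and EDTA, 30 min at 37 °C, NaOH stop, A405, logit-derived IC50.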

[7] = target: T3, Receptor-type tyrosine-protein phosphatase F; experiment: Inhibition of human GST-tagged LAR D1 (1275 to 1613 residues) expressed in Escherichia coli BL21-CondenPlus (DE3) using pNNP as substrate
L6 [8] = experiment: Antidiabetic activity in rat L6 cells assessed as increase in insulin-stimulated 2-NBDG uptake at 10 uM after 30 mins by fluorescent assay relative to control; format: functional
How it was run: (§1)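 Differentiated L6 myotubes rinsed with warm PBS, serum-starved (serum-free DMEM 3 h, 37 °C; figure legend says 2 h), then exposed to compound at […] for 4 h. Insulin 10 nM for 10 min at 37 °C in Krebs-Ringer phosphate buffer pH 7.4, then 2-NBDG added. Uptake read after 30 min by fluorescence at ex 485/em 535 nm. Background from cells with drug but no 2-NBDG. n = 3, mean ± SEM.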

L6 [9] = experiment: Antidiabetic activity in rat L6 cells assessed as increase in insulin-stimulated 2-NBDG uptake at 0.5 uM after 30 mins by fluorescent assay relative to control; format: functional; how it was run: as §1
L6 [10] = experiment: Antidiabetic activity in rat L6 cells assessed as increase in insulin-stimulated 2-NBDG uptake at 2.5 uM after 30 mins by fluorescent assay relative to control; format: functional; how it was run: as §1
[11] = target: T6, Tyrosine-protein phosphatase non-receptor type 6; experiment: Inhibition of human GST-tagged SHP1 (244 to 570 residues) expressed in Escherichia coli BL21-CondenPlus (DE3) at 25 uM using pNNP as substrate relative to control
[12] = target: T7, Tyrosine-protein phosphatase non-receptor type 11 (Homo sapiens) (UniProt Q06124); experiment: Inhibition of human GST-tagged SHP2 ([…] residues) expressed in Escherichia coli BL21-CondenPlus (DE3) at 25 uM using pNNP as substrate relative to control
T7 sequence (whole entry): T5 sequence (Q06124 whole entry)

Compound `CCNC(=O)c1cc(NC(=O)NCc2cc(OCC)c(NS(C)(=O)=O)cc2OCC)ccc1OCC` has a pIC50 [1] of 6.77.
`CCOc1cc(NS(C)(=O)=O)c(OCC)cc1CNC(=O)Nc1ccc(OCC)c(C(=O)Nc2ccc(OC)cc2)c1` showed an inhibition [2] of under 50%.
Compound `CCCOc1ccc(NC(=O)NCc2cc(OCC)c(NS(C)(=O)=O)cc2OCC)cc1C(=O)OC` has an inhibition [3] of under 50%, a pIC50 [1] of 7.17 and a pIC50 [4] of 5.93. The pIC50 [5] was 5.11, the pIC50 [6] was 5.46 and the Ratio IC50 (Homo sapiens) was 17.3.
`CCOc1cc(NS(C)(=O)=O)c(OCC)cc1CNC(=O)Nc1ccc(OCC)c(C(=O)OC)c1` gave a pIC50 [1] of 7.73, a pIC50 [4] of 6.17 and a pIC50 [7] of 5.27. The pIC50 [5] was 6.04, the Activity (L6 [8]) was 22.9% and the pIC50 [6] was 5.96. The Activity (L6 [9]) was 16.2%, the Activity (L6 [10]) was 22.4% and the Ratio IC50 (Homo sapiens) was 36.
Compound `CCOc1cc(NS(C)(=O)=O)c(OCC)cc1CNC(=O)Nc1ccc(OCC)c(C(=O)Nc2ccccc2)c1` has an inhibition [2] of under 50%.
`CCOc1cc(NS(C)(=O)=O)c(OCC)cc1CNC(=O)Nc1ccc(OCC)c(C(=O)Nc2cccc(OC)c2)c1` showed a pIC50 [1] of 6.01.
`CCOc1cc(NS(C)(=O)=O)c(OCC)cc1CNC(=O)Nc1ccc(OCC)c(C(=O)NC)c1` was tested, and the inhibition [3] was under 50%, the pIC50 [1] was 6.78 and the pIC50 [4] was 5.12. For the same compound, the inhibition [11] was under 50%, the Ratio IC50 (Homo sapiens) was 45.9 and the inhibition [12] was under 50%.
`CCCNC(=O)c1cc(NC(=O)NCc2cc(OCC)c(NS(C)(=O)=O)cc2OCC)ccc1OCC` showed an inhibition [3] of under 50%, a pIC50 [1] of 6.73 and a pIC50 [4] of 5.69. For the same compound, the pIC50 [6] was 5.06, the Ratio IC50 (Homo sapiens) was 10.9 and the inhibition [12] was under 50%.
`CCOc1cc(NS(C)(=O)=O)c(OCC)cc1CNC(=O)Nc1ccc(OCC)c(C(=O)Nc2ccc(OC)c(OC)c2)c1` was tested, and the pIC50 [1] was 7.18, the pIC50 [4] was 6.41 and the pIC50 [7] was 5.13. For the same compound, the pIC50 [5] was 5.80, the Activity (L6 [8]) was 25.8% and the pIC50 [6] was 6.07. For the same compound, the Activity (L6 [9]) was 6.6%, the Activity (L6 [10]) was 18.7% and the Ratio IC50 (Homo sapiens) was 5.9.
`CCCCOc1ccc(NC(=O)NCc2cc(OCC)c(NS(C)(=O)=O)cc2OCC)cc1C(=O)OC` gave a pIC50 [1] of 6.15.
`CCOc1cc(NS(C)(=O)=O)c(OCC)cc1CNC(=O)Nc1ccc(OCC)c(C(=O)Nc2ccc(C)cc2)c1` showed a pIC50 [1] of 6.68, a pIC50 [4] of 6.06 and a pIC50 [7] of 5.16. It also gave a pIC50 [6] of 5.53, a Ratio IC50 (Homo sapiens) of 4.1 and an inhibition [12] of under 50%.
